Results: ChEMBL document CHEMBL1155944 (J Med Chem, 2008)

What was measured:
Oocyte [1] = experiment: Activity at rat GABAA alpha-1R66C-beta-2 receptor mutant expressed in Xenopus laevis oocytes assessed as inhibition of GABA-induced current at -60 mV by Two-Electrode voltage clamp method; format: cell-based
Oocyte [2] = experiment: Activity at rat GABAA alpha-1T129C-beta-2 receptor mutant expressed in Xenopus laevis oocytes assessed as inhibition of GABA-induced current at -60 mV by Two-Electrode voltage clamp method; format: cell-based
[3] = biological target: T1, GABA A receptor alpha-2/beta-2/gamma-2 (Rattus norvegicus) (UniProt P18508+P23576+P63138); experiment: Intrinsic activity at recombinant rat GABAA alpha-2-beta-3-gamma-2 receptor expressed in HEK293 cells assessed as induction of current at 1 mM by whole-cell patch-clamp technique relative to GABA; format: cell-based
How it was run: (§1)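 Rat αiβ3γ2S receptors transiently expressed in HEK293 cells, with EGFP marking transfected cells, recorded 2 days after transfection. Whole-cell patch clamp in HEPES saline, pH 7.35. Drug applied alone at 1, 10, 100 and 1000 μM. […] Data from at least four cells.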

[4] = biological target: Gamma-aminobutyric acid receptor subunit alpha-6 (Rattus norvegicus) (UniProt P30191); experiment: Antagonist activity at recombinant rat GABAA alpha-6-beta-3-gamma-2 receptor expressed in HEK293 cells assessed as inhibition of GABA-induced current at 1 mM by whole-cell patch-clamp technique; format: functional, cell-based; parameters: scale not given: the % may be the effect or the level left
Sequence of Gamma-aminobutyric acid receptor subunit alpha-6 (Rattus norvegicus) (P30191 whole entry): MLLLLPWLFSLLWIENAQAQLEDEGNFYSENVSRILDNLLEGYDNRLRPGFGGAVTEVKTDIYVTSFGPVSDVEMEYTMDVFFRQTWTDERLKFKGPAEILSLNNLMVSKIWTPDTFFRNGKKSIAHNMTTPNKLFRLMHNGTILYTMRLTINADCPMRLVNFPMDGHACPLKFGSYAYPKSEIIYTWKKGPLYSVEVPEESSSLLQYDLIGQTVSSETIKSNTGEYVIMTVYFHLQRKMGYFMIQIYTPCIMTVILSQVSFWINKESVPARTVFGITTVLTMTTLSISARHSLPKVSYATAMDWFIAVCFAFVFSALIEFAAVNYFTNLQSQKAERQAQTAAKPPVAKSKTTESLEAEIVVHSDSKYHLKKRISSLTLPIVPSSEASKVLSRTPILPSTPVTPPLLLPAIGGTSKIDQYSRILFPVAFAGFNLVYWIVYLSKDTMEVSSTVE
How it was run: (§2)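 HEK293 cells transiently transfected by calcium phosphate with rat αi, β3, γ2S and EGFP cDNAs, recorded 2 days later. Whole-cell patch clamp in HEPES saline, pH 7.35. […] Response expressed relative to the GABA-alone current. Data from at least four cells.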

[5] = biological target: Gamma-aminobutyric acid receptor subunit alpha-3 (Rattus norvegicus) (UniProt P20236); experiment: Intrinsic activity at recombinant rat GABAA alpha-3-beta-3-gamma-2 receptor expressed in HEK293 cells assessed as induction of current at 1 mM by whole-cell patch-clamp technique relative to GABA; format: cell-based; how it was run: as §1
Sequence of Gamma-aminobutyric acid receptor subunit alpha-3 (Rattus norvegicus) (P20236 whole entry): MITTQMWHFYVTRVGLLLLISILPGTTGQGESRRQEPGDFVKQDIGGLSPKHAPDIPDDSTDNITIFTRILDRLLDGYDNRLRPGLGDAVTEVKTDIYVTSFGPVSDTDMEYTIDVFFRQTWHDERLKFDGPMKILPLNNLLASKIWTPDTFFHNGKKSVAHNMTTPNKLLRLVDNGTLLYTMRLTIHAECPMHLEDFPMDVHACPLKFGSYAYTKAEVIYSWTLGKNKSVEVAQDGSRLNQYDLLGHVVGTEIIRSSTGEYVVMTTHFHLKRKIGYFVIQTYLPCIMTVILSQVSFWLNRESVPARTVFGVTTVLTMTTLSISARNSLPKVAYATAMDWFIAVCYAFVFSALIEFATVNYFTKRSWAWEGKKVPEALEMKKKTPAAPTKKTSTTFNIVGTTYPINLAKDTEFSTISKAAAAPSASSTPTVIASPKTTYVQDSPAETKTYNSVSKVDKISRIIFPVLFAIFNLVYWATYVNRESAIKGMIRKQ

[6] = biological target: Gamma-aminobutyric acid receptor subunit alpha-6 (Rattus norvegicus) (UniProt P30191); experiment: Displacement of [3H]Muscimol from GABAAalpha6 receptor in Sprague-Dawley rat brain cerebellum membrane at 100 uM; format: tissue-based
How it was run: (§3)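 Well-washed membranes from adult male Sprague-Dawley rat cortex or cerebellum (50–200 μg protein). Incubated 60 min on ice in 50 mM Tris/citrate, pH 7.3, with 6 nM [3H]muscimol and test compound. […] Filtered and counted by scintillation. IC50 and pseudo-Hill coefficient obtained by nonlinear regression.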

[7] = biological target: Gamma-aminobutyric acid receptor subunit alpha-4 (Rattus norvegicus) (UniProt P28471); experiment: Antagonist activity at recombinant rat GABAA alpha-4-beta-3-gamma-2 receptor expressed in HEK293 cells assessed as inhibition of GABA-induced current at 1 mM by whole-cell patch-clamp technique; format: functional, cell-based; parameters: scale not given: the % may be the effect or the level left; how it was run: as §2
Sequence of Gamma-aminobutyric acid receptor subunit alpha-4 (Rattus norvegicus) (P28471 whole entry): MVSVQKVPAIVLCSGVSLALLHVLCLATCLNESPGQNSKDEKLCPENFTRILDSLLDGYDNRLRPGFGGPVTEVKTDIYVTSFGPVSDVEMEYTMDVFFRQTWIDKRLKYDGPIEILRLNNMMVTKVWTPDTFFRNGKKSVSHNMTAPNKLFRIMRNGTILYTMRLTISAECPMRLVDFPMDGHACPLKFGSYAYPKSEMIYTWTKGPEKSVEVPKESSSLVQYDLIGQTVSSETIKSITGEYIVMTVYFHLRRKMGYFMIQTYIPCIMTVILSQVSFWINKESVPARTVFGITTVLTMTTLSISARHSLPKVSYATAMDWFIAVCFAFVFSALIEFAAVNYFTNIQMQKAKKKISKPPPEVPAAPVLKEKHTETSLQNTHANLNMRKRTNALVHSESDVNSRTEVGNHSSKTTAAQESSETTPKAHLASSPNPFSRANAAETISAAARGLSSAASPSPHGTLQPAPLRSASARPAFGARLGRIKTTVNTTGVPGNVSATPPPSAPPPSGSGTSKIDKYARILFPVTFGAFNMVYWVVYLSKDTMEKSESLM

Rattus norvegicus [8] = species on record: Rattus norvegicus; experiment: (§4) Displacement of [3H]Muscimol from GABAA alpha-1-alpha-5 receptor in Sprague-Dawley rat brain cortex membrane; how it was run: as §3
[9] = as §4; how it was run: as §3
[10] = biological target: Gamma-aminobutyric acid receptor subunit alpha-6 (Rattus norvegicus) (UniProt P30191); experiment: (§5) Displacement of [3H]Muscimol from GABAAalpha6 receptor in Sprague-Dawley rat brain cerebellum membrane; format: tissue-based; how it was run: as §3
[11] = biological target: Gamma-aminobutyric acid receptor subunit alpha-6 (Rattus norvegicus, UniProt P30191); experiment: as §5; format: tissue-based; how it was run: as §3
Sequence of Gamma-aminobutyric acid receptor subunit alpha-6 (P30191 whole entry): as the sequence (P30191 whole entry) above

[12] = biological target: T1, GABA A receptor alpha-2/beta-2/gamma-2 (Rattus norvegicus); experiment: Antagonist activity at recombinant rat GABAA alpha-2-beta-3-gamma-2 receptor expressed in HEK293 cells assessed as inhibition of GABA-induced current at 1 mM by whole-cell patch-clamp technique; format: functional, cell-based; parameters: scale not given: the % may be the effect or the level left; how it was run: as §2
[13] = biological target: Gamma-aminobutyric acid receptor subunit alpha-6 (Rattus norvegicus) (UniProt P30191); experiment: Displacement of [3H]Muscimol from GABAAalpha6 receptor in Sprague-Dawley rat brain cerebellum membrane at 1 mM; format: tissue-based; how it was run: as §3
Rattus norvegicus [14] = species on record: Rattus norvegicus; experiment: Displacement of [3H]Muscimol from GABAA alpha-1-alpha-5 receptor in Sprague-Dawley rat brain cortex membrane at 100 uM; how it was run: as §3
[15] = biological target: GABA A receptor alpha-5/beta-3/gamma-2 (Rattus norvegicus) (UniProt P18508+P19969+P63079); experiment: Intrinsic activity at recombinant rat GABAA alpha-5-beta-3-gamma-2 receptor expressed in HEK293 cells assessed as induction of current at 1 mM by whole-cell patch-clamp technique relative to GABA; format: cell-based; how it was run: as §1
Rattus norvegicus [16] = species on record: Rattus norvegicus; experiment: Displacement of [3H]Muscimol from GABAA alpha-1-alpha-5 receptor in Sprague-Dawley rat brain cortex membrane at 1 mM; how it was run: as §3

Row | inhibition (Oocyte [1]) | inhibition (Oocyte [2]) | Compound | Activity [3] | Activity [4] | Activity [5] | inhibition [6] | Activity [7] | logIC50 (Rattus norvegicus [8]) | IC50 [9] | logIC50 [10] | IC50 [11] | Activity [12] | inhibition [13] | inhibition (Rattus norvegicus [14]) | Activity [15] | inhibition (Rattus norvegicus [16])
1 | 75% | 60% | CS(=O)(=S)OCCNC(=O)CCCC[C@@H]1SC[C@@H]2NC(=O)N[C@@H]21 (stereo partly specified) |  |  |  |  |  |  |  |  |  |  |  |  |  | 
2 |  |  | Oc1nnc(C2CCNCC2)o1 | 17% | 41% | 18% | 38% | 52% | 2.26 | 183 µM | 2.09 | 123 µM | 42% | 77% | 38% | 34% | 79%
